Laboratory results reported in PubChem BioAssay.
Records with an inconclusive call do not appear.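 How the source made its calls, unless noted: active means viability increase at or above a cutoff of the median across tested compounds plus 3 SD (cut at about 8.5% in these data, passing the limit was not always enough); inconclusive means some gains above the cutoff, reason not given; inactive means the rest.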

Tests used:
[1] = OD615 S. cerevisiae growth inhibition, permissive medium, pilot counter-assay, permissive growth control for S. cerevisiae lifespan shortening project (AID 705;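 active means growth inhibition above 25% in both replicates, a cutoff set 3 SD above the mean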); conditions: OD615, 24 h, at 10 µM, stronger effect = higher value
Procedure, shortened: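 Material: engineered DeaD yeast; compound dosing: one dose 10 µM, DMSO 0.25% final; measure: yeast growth inhibition indicated by reduced 24 h OD615; detection: OD615 turbidity read; incubation: cells pre-grown 4 h, then 24 h compound exposure, 30 °C humidified; medium: permissive synthetic complete medium with raffinose and galactose carbon sources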

[2] = Restrictive medium S. cerevisiae growth inhibition, OD615, pilot screen of yeast lifespan reduction project, restrictive growth control (AID 706;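 active means growth inhibition above a set limit, 3 SD over mean compound inhibition, in both replicates, cut at about 43% in these data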;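 further: modified DeaD lifespan yeast strain shifted to restrictive glucose medium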); conditions: OD615, 48 h, at 10 µM, stronger effect = higher value
Procedure, shortened: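 material = engineered S. cerevisiae DeaD strain | medium = glucose-based CSMM-D restrictive medium | times = 4 h pre-incubation, 48 h exposure at 30 °C | technique = OD615 absorbance reading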

[3] = viability gain of MRP-1-high H69AR cells under doxorubicin, pilot screen, MRP-1 activator project, CellTiter-Glo, duplicate (AID 807); conditions: H69AR viability with doxorubicin, CellTiter-Glo luminescence; at 10 µM; stronger effect = higher value;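 further: compound pretreatment 18-22 h then 72 h combined with doxorubicin; 0% = doxorubicin alone and 100% = vehicle without doxorubicin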
[4] = growth suppression of beta-catenin knockout HCT116, pilot screen, human colon tumor cells (AID 823;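 active means cell viability at or below a set limit in both duplicate runs, the limit being the all-compound median minus 4 SD, cut at about 23% in these data, passing the limit was not always enough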;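 further: 0% = wells killed by 20 µM Hyamine and 100% = untreated DMSO cell wells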); conditions: CellTiter-Glo, 60 h, at 10 µM, stronger effect = lower value
[5] = growth suppression of PTEN-deleted HCT116, pilot screen, cell-based, HCT116 clonal line, CellTiter-Glo (AID 824;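 active means viability at or below 27.92% in each of two runs, the all-compound median minus 4 SD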;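 further: 0% = 20 µM Hyamine control and 100% = vehicle cell control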); conditions: 60 h, at 10 µM, stronger effect = lower value
[6] = inhibitors of the yeast RAM network, pilot screen, dse1pr::URA3 reporter, 5-FOA selection (AID 869;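 active means inhibition over a set limit, the all-compound mean plus 3 SD, in both replicate runs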;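 further: 0% = DMSO wells with no growth and 100% = 10 µM 1-NA-PP1 with full growth; RAM network block rescues cells from 5-FOA so hits raise OD615 growth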); conditions: S. cerevisiae dse1pr::URA3 5-FOA growth, OD615, 2 d; at 10 µM; stronger effect = higher value; strain carries analog-sensitive mutant Cbk1 kinase
[7] = RAM signaling pathway blockade in yeast – S. cerevisiae, Pdr1DBD-CYC8 efflux-inhibited sensitized strain, primary screen (AID 1298;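 active means RAM network inhibition above 8.4% in each of two replicates, 3 SD over the compound average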;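 further: 0% = DMSO untreated cells without growth and 100% = 10 µM 1-NA-PP1 full growth; higher means more yeast growth rescued from 5-FOA killing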); conditions: S. cerevisiae cbk1-as DSE1-URA3 strain, 5-FOA growth OD615, 2 d; at 50 µM; stronger effect = higher value

O=C(Nc1ccccc1)OCC1CCCN2CCCCC12 (stereo unspecified)
inactive: growth inhibition [1] -12.9% | growth inhibition [2] -13.1% | viability increase [3] -0.94% | viability [4] 95.7% | viability [5] 97.4% | inhibition [6] 0.69% | RAM network inhibition [7] 3.65%

COCCN1C(=O)c2oc3ccccc3c(=O)c2C1c1cccc(O)c1 (stereo unspecified)
inactive: growth inhibition [1] -7% | growth inhibition [2] -8.97% | viability increase [3] -0.6% | viability [4] 107% | viability [5] 94.3% | inhibition [6] 1.1% | RAM network inhibition [7] 2.85%

COC(=O)c1ccccc1Nc1cc(C)nc2nc(C)nn12
inactive: growth inhibition [1] -5.25% | growth inhibition [2] 0.455% | viability increase [3] -3.74% | viability [4] 105% | viability [5] 115% | inhibition [6] -0.315% | RAM network inhibition [7] 1.72%

CC(C)CCN(C)C1CCN(C(=O)Nc2c(F)cccc2F)CC1
inactive: growth inhibition [1] 0.53% | growth inhibition [2] -12.6% | viability increase [3] -3.34% | viability [4] 90.6% | viability [5] 91.7% | inhibition [6] 1.56% | RAM network inhibition [7] 0.26%

OC(CN1c2ccccc2Sc2ccccc21)Cn1nnc2ccccc21 (stereo unspecified)
inactive: growth inhibition [1] -4.44% | growth inhibition [2] -9.12% | viability increase [3] -6.85% | viability [4] 72% | viability [5] 66.2% | inhibition [6] 1.69% | RAM network inhibition [7] 10.2%

C=C(Br)Cn1c(CC(C)C)nc2ccccc21
inactive: growth inhibition [1] 13.3% | growth inhibition [2] -14.3% | viability increase [3] -4.96% | viability [4] 85.1% | viability [5] 83.7% | inhibition [6] 0.265% | RAM network inhibition [7] 4.37%

COc1ccc(NC(=O)CN(c2cc(C)cc(C)c2)S(=O)(=O)c2c(C)n[nH]c2C)cc1
inactive: growth inhibition [1] -9.19% | growth inhibition [2] -1.92% | viability increase [3] -2.97% | viability [4] 102% | viability [5] 94.6% | inhibition [6] 0.955% | RAM network inhibition [7] 5.46%

COC(=O)CC1Oc2ccc(C)cc2NC1=O (stereo unspecified)
inactive: growth inhibition [1] -4.56% | growth inhibition [2] -1.75% | viability increase [3] 2.26% | viability [4] 101% | viability [5] 101% | inhibition [6] 0.27% | RAM network inhibition [7] 2.35%

COc1ccc(CCNC(=O)c2c(-c3ccccc3)noc2C)cc1OC
inactive: growth inhibition [1] 3.07% | growth inhibition [2] -2.27% | viability increase [3] 0.19% | viability [4] 102% | viability [5] 101% | inhibition [6] 2.2% | RAM network inhibition [7] 0.43%

COc1ccc(N2CCN(S(=O)(=O)c3cccc4cccnc34)CC2)cc1
inactive: growth inhibition [1] -3.57% | growth inhibition [2] 8.34% | viability increase [3] -2.89% | viability [4] 84.9% | viability [5] 83.6% | inhibition [6] 0.47% | RAM network inhibition [7] 3.66%

CC1CN(C(=O)Nc2ccc3snnc3c2)c2ccccc21 (stereo unspecified)
inactive: growth inhibition [1] -4.18% | growth inhibition [2] -6.81% | viability increase [3] -2.57% | viability [4] 82% | viability [5] 75% | inhibition [6] 2.52% | RAM network inhibition [7] 4.27%

CCOC(=O)N1CCN(C(=O)c2cn(-c3ccc(C)c(C)c3)c(=O)c3ccccc23)CC1
inactive: growth inhibition [1] -10.6% | growth inhibition [2] -0.85% | viability increase [3] -2.69% | viability [4] 85.6% | viability [5] 94.4% | inhibition [6] 0.51% | RAM network inhibition [7] -0.53%

Cc1ccc(CNC(=O)c2ccc(Br)o2)cc1
inactive: growth inhibition [1] -14.5% | growth inhibition [2] -1.29% | viability increase [3] -0.67% | viability [4] 96.9% | viability [5] 98.1% | inhibition [6] 0.885% | RAM network inhibition [7] 3.41%

Cn1c(=O)oc2cc(S(=O)(=O)N3CCc4ccccc4C3)ccc21
inactive: growth inhibition [1] -14.7% | growth inhibition [2] -5.15% | viability increase [3] -2.36% | viability [4] 99.2% | viability [5] 91.9% | inhibition [6] 2.58% | RAM network inhibition [7] 5.77%

COc1ccc(N2C(=O)c3ccccc3NC23CCCCC3)cc1
inactive: growth inhibition [1] -13.4% | growth inhibition [2] -9.03% | viability increase [3] -1.34% | viability [4] 94.8% | viability [5] 91.5% | inhibition [6] 0.47% | RAM network inhibition [7] 1.91%

COc1ccc(Cc2nc(-c3ccc(-n4cccc4)cc3)no2)cc1OC
inactive: growth inhibition [1] -2.5% | growth inhibition [2] -10.8% | viability increase [3] 2.61% | viability [4] 28% | viability [5] 54.7% | inhibition [6] 4.33% | RAM network inhibition [7] 9.02%

O=C(NCc1ccc2c(c1)OCO2)c1cc2c(s1)CSC2
inactive: growth inhibition [1] -4.81% | growth inhibition [2] 3.8% | viability increase [3] -1.75% | viability [4] 99.2% | viability [5] 95.5% | inhibition [6] 1.75% | RAM network inhibition [7] 0.94%

COC(=O)CN1C(=O)C(O)(CC(=O)c2ccc(Br)cc2)c2ccccc21 (stereo unspecified)
inactive: growth inhibition [1] 5.54% | growth inhibition [2] 11.5% | viability increase [3] -2.96% | viability [4] 92.4% | viability [5] 96.6% | inhibition [6] 0.785% | RAM network inhibition [7] 3.19%

COC(=O)c1c(C)oc2ccc(OC(=O)c3cccs3)cc12
inactive: growth inhibition [1] 4.65% | growth inhibition [2] -15% | viability increase [3] 1.81% | viability [4] 96.3% | viability [5] 99.5% | inhibition [6] 0.81% | RAM network inhibition [7] 0.1%

O=C(NC1CCCCCCC1)c1c(O)c2ccccc2[nH]c1=O
inactive: growth inhibition [1] -3.12% | growth inhibition [2] 8.01% | viability increase [3] -4.23% | viability [4] 91.6% | viability [5] 92.5% | inhibition [6] 2.4% | RAM network inhibition [7] -0.37%

COc1ccc(C2C(C(=O)NCc3ccccn3)c3ccccc3C(=O)N2C)cc1OC (stereo unspecified)
inactive: growth inhibition [1] -4.72% | growth inhibition [2] -0.835% | viability increase [3] -0.8% | viability [4] 101% | viability [5] 101% | inhibition [6] 1.01% | RAM network inhibition [7] 0.74%

CCN1CCN(c2cc(C)c3cc(NC(=O)c4ccncc4)ccc3n2)CC1
inactive: growth inhibition [1] -8.8% | growth inhibition [2] 1.77% | viability increase [3] -4.96% | viability [4] 82.6% | viability [5] 79.5% | inhibition [6] 1.46% | RAM network inhibition [7] 1.77%

COC(=O)c1ccc2c(=O)n3c(nc2c1)SCC(c1ccccc1)=N3
inactive: growth inhibition [1] 2.69% | growth inhibition [2] -0.25% | viability increase [3] -1.81% | viability [4] 95.1% | viability [5] 94.8% | inhibition [6] 2.39% | RAM network inhibition [7] 10.7%

COc1cc(C2C(C(=O)OC(C)C)=C(C)Nc3ncnn32)cc(OC)c1OC (stereo unspecified)
inactive: growth inhibition [1] -8.66% | growth inhibition [2] -10.4% | viability increase [3] -3.15% | viability [4] 100% | viability [5] 96.8% | inhibition [6] 1.19% | RAM network inhibition [7] 1.44%

CCNC(=O)c1c(C)nc2ccccn12
inactive: growth inhibition [1] 3.27% | growth inhibition [2] -7.95% | viability increase [3] -3.03% | viability [4] 101% | viability [5] 91% | inhibition [6] -0.1% | RAM network inhibition [7] 0.67%

CC1(C)CC(=O)c2sc(NC(=O)c3ccco3)nc2C1
inactive: growth inhibition [1] -15% | growth inhibition [2] -0.525% | viability increase [3] -2.54% | viability [4] 94.2% | viability [5] 84.1% | inhibition [6] 0.735% | RAM network inhibition [7] 2.58%

CC(C)(C)NC(=O)C1CCCN(S(=O)(=O)c2cccc3cccnc23)C1 (stereo unspecified)
inactive: growth inhibition [1] -5.03% | growth inhibition [2] 3.88% | viability increase [3] -2.62% | viability [4] 103% | viability [5] 96.1% | inhibition [6] 1.6% | RAM network inhibition [7] 0.52%

Cc1cc(N2CCOCC2)cc(C)[n+]1[O-]
inactive: growth inhibition [1] -2.4% | growth inhibition [2] -2.99% | viability increase [3] -1.54% | viability [4] 89.5% | viability [5] 93.2% | inhibition [6] -0.115% | RAM network inhibition [7] 1.76%

COc1c(C)cc(Br)cc1C(=O)Nc1cccc(-c2nc3ncccc3o2)c1
inactive: growth inhibition [1] -0.485% | growth inhibition [2] 15% | viability increase [3] -4.84% | viability [4] 55.6% | viability [5] 46.5% | inhibition [6] 2.24% | RAM network inhibition [7] 7.82%

Cn1cc(SCC(=O)N2CCN(c3ccccc3)CC2)c2ccccc21
inactive: growth inhibition [1] -0.395% | growth inhibition [2] 11.5% | viability increase [3] -4.68% | viability [4] 91.3% | viability [5] 88.4% | inhibition [6] 1.52% | RAM network inhibition [7] 7.36%

O=C(Nc1ccccc1C(=O)NCc1ccco1)NC1CCCCC1
inactive: growth inhibition [1] -5.4% | growth inhibition [2] 6.01% | viability increase [3] -3.58% | viability [4] 93.1% | viability [5] 92.8% | inhibition [6] 0.79% | RAM network inhibition [7] 0.59%

Cn1c(=O)[nH]c(=O)c2c1nc(SCCN1CCOCC1)n2CCCc1ccccc1
inactive: growth inhibition [1] -6.32% | growth inhibition [2] -14.4% | viability increase [3] -3.69% | viability [4] 96.8% | viability [5] 85.5% | inhibition [6] 0.63% | RAM network inhibition [7] 4.46%

O=C(CSc1nnc(Cc2cc(=O)[nH]c(=O)[nH]2)n1-c1ccc(F)cc1)NC1CCCC1
inactive: growth inhibition [1] -14.8% | growth inhibition [2] -7.13% | viability increase [3] -1.18% | viability [4] 105% | viability [5] 102% | inhibition [6] 0.96% | RAM network inhibition [7] 6.6%
